Experimental data reported in ChEMBL document CHEMBL1138650, “Inactivation of human S-adenosylhomocysteine hydrolase by covalent labeling of cysteine 195 with thionucleoside derivatives” (Bioorg Med Chem Lett, 2004).

Columns and labels:
Adenosylhomocysteinase [1] = molecular target: T1, Adenosylhomocysteinase (Homo sapiens, UniProt P23526); experiment: Binding affinity for human placental S-adenosyl-homocysteine hydrolase
Procedure, shortened: (§1)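 Recombinant human placental enzyme, purified to homogeneity, at 2 µM, preincubated at 37°C with inhibitor at various concentrations and times in 20 mM potassium phosphate pH 7.5, 1 mM EDTA. Ki and kinact come from a double reciprocal plot of pseudo-first-order inactivation rate versus 1/[I].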
Target sequence in this assay (P23526 whole entry): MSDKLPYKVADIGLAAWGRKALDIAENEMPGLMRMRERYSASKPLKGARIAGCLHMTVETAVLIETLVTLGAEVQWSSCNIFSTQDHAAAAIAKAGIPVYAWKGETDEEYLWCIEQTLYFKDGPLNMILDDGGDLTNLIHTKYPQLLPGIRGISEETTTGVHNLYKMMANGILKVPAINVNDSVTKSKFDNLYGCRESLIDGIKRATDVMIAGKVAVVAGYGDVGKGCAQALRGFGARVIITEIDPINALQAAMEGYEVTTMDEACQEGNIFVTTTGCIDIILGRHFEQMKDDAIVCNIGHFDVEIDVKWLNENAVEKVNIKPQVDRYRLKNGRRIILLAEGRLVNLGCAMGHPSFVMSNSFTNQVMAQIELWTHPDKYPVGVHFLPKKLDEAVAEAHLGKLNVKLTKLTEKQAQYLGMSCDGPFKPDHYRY

Adenosylhomocysteinase [2] = molecular target: T1, Adenosylhomocysteinase; experiment: Inactivation rate constant for human placental S-adenosyl-homocysteine hydrolase; procedure, shortened: as §1
Target sequence in this assay (P23526 2-432 limits assumed): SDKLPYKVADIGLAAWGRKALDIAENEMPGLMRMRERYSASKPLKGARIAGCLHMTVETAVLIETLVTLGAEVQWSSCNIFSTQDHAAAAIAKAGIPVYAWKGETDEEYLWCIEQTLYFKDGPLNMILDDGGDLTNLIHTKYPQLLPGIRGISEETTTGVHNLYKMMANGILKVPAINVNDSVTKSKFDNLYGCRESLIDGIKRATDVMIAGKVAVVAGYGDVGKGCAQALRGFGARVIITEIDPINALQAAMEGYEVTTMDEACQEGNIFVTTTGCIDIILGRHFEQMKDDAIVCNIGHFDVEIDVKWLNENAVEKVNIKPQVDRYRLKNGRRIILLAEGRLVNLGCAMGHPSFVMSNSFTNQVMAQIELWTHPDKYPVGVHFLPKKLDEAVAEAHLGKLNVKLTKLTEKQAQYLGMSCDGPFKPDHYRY

SMILES	Ki (Adenosylhomocysteinase [1]) [µM]	Kinact (Adenosylhomocysteinase [2]) [min⁻¹]
CSSC[C@H]1OC(n2cnc3c(N)ncnc32)[C@H](O)[C@@H]1O (stereo not given in full)	19	0.05
Nc1ncnc2c1ncn2C1OC([C@@H]2CS2)[C@@H](O)[C@H]1O (single isomer, unassigned)	105	0.1
Nc1ncnc2c1ncn2C1O[C@H]([C@H]2CS2)[C@@H](O)[C@H]1O (stereo not given in full)	50	0.03
Nc1ncnc2c1ncn2C1O[C@@H](CSSC[C@H]2OC(n3cnc4c(N)ncnc43)[C@H](O)[C@@H]2O)[C@H](O)[C@@H]1O (stereo not given in full)	96	0.05
Nc1ncnc2c1ncn2C1O[C@H](CS)[C@@H](O)[C@H]1O (stereo not given in full)	4	0.04
